Common to all, as to format: functional, cell-based
The subject of test [1] is KB. In words: Cytotoxicity against human KB cells after 72 hrs. The essentials: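 KB cells from the American Type Culture Collection; growth monitored after 72 h incubation with compound. IC50 taken as the drug concentration giving 50% growth inhibition.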
For test [2], the system named is A549. In words: Cytotoxicity against human A549 cells by SRB assay. On the technique in general: The SRB assay estimates cell density from bound dye.
The test system of test [3] is HL-60. The test is described as follows: Cytotoxicity against human HL60 cells by SRB assay.

With `COc1cc(/C=C/CO)cc(OC)c1OCc1ccccc1`, in test [1], the IC50 (usually the point on the concentration scale where inhibition reaches its midpoint) is 860 µM.

In test [1], `COc1cc(/C=C/C=O)cc(OC)c1OCc1ccccc1` yielded an IC50 of 640 µM. Compound `COc1cc(/C=C/CO)cc(OC)c1OCC=C(C)C` showed an IC50 in test [1] of 7.8 µM. For the compound `COc1cc(/C=C/C=O)cc(OC)c1OC/C=C(\C)CCC=C(C)C` [NELUMAL A], the IC50 in test [2] was found to be 22 µM; in test [1], 2.6 µM; in test [3], 12 µM. Regarding `COc1cc(/C=C/CO)cc(OC)c1OC/C=C(\C)CCC=C(C)C` [NELUMOL A], the IC50 in test [2] stood at 34 µM; in test [1] it was 3 µM; in test [3], 6.7 µM.

These data come from ChEMBL document CHEMBL1150597, “Syntheses of two cytotoxic sinapyl alcohol derivatives and isolation of four new related compounds from Ligularia nelumbifolia” (J Nat Prod, 2002).
